From ChEMBL document CHEMBL3227929, “Synthesis and evaluation for diuretic activity of 1-substituted 6-chloro-5-sulfamylindolines” (1979) come the findings set out here.

Holding throughout (format): functional
Experiment [1] relates to Rattus norvegicus. The experiment in a line: Diuretic activity in Wistar rat assessed as volume of excreted urine at 50 mg/kg, po measured after 0 to 5 hrs relative to urea-treated control. In outline:
(§1)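 Female Wistar rats (150-200 g), groups of six, fasted 16 h, dosed orally at 50 mg/kg in 1% saline (15 mL/kg). Housed singly in metabolic cages with water ad libitum. Urine collected 0-5 h and 5-24 h. Na+ and K+ measured by flame photometry as mean mequiv, volume as mean mL. Each expressed as a ratio to a urea group (1000 mg/kg) run alongside vehicle control.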

Experiment [2] relates to Rattus norvegicus. Nature of the experiment: Diuretic activity in Wistar rat assessed as sodium level in excreted urine at 50 mg/kg, po measured after 0 to 5 hrs by flame photometric analysis relative to urea-treated control. In outline: as §1
Experiment [3] concerns Rattus norvegicus. Nature of the experiment: Diuretic activity in Wistar rat assessed as potassium level in excreted urine at 50 mg/kg, po measured after 0 to 5 hrs by flame photometric analysis relative to urea-treated control. In outline:
as §1

In experiment [4] the test system is Rattus norvegicus. The experiment in a line: Diuretic activity in Wistar rat assessed as volume of excreted urine at 50 mg/kg, po measured after 5 to 24 hrs relative to urea-treated control. In outline: as §1
Experiment [5] has as its system Rattus norvegicus. The experiment in a line: Diuretic activity in Wistar rat assessed as sodium level in excreted urine at 50 mg/kg, po measured after 5 to 24 hrs by flame photometric analysis relative to urea-treated control. In outline:
as §1

Experiment [6] deals with Rattus norvegicus. Nature of the experiment: Diuretic activity in Wistar rat assessed as potassium level in excreted urine at 50 mg/kg, po measured after 5 to 24 hrs by flame photometric analysis relative to urea-treated control. In outline: as §1

For the compound `CC(=O)N1CCc2cc(S(N)(=O)=O)c(Cl)cc21`, the Ratio with Rattus norvegicus [1] is recorded as 0.53; in the experiment with Rattus norvegicus [2], 0.63; in the experiment with Rattus norvegicus [3] it was 0.53; in the experiment on Rattus norvegicus [4] it was 0.72; in the experiment on Rattus norvegicus [5] it was 1.09; with Rattus norvegicus [6], 1.1.
Consider `Cl.NS(=O)(=O)c1cc2c(cc1Cl)NCC2`, for which the Ratio with Rattus norvegicus [1] came to 0.62; in the experiment on Rattus norvegicus [2], 0.95; with Rattus norvegicus [3], 0.76; with Rattus norvegicus [4], 0.94; with Rattus norvegicus [5], 1.02; with Rattus norvegicus [6], 0.83.
As for `NS(=O)(=O)c1cc2c(cc1Cl)N(C(=O)c1ccco1)CC2`, the Ratio was determined as 0.31 in the experiment with Rattus norvegicus [1]; 0.46 in the experiment on Rattus norvegicus [2]; 0.38 with Rattus norvegicus [3]; 0.87 in the experiment on Rattus norvegicus [4]; 1.2 in the experiment with Rattus norvegicus [5]; 1.23 with Rattus norvegicus [6].
On to `NS(=O)(=O)c1cc2c(cc1Cl)N(C(=O)c1ccccc1)CC2`, for which the Ratio in the experiment on Rattus norvegicus [1] is on record as 0.83; in the experiment on Rattus norvegicus [2], 0.79; in the experiment on Rattus norvegicus [3], 0.41; in the experiment on Rattus norvegicus [4], 0.85; in the experiment with Rattus norvegicus [5] it was 1.08; in the experiment on Rattus norvegicus [6], 1.1.
Consider `CCCC(=O)N1CCc2cc(S(N)(=O)=O)c(Cl)cc21`, for which the Ratio in the experiment on Rattus norvegicus [1] stood at 0.54; in the experiment with Rattus norvegicus [2], 1.04; in the experiment with Rattus norvegicus [3], 0.53; in the experiment on Rattus norvegicus [4] it was 0.96; in the experiment with Rattus norvegicus [5] it was 1.3; with Rattus norvegicus [6], 1.17.
In the case of `NS(=O)(=O)c1cc2c(cc1Cl)N(Cc1ccco1)CC2`, the Ratio in the experiment with Rattus norvegicus [1] is 0.15; with Rattus norvegicus [2], 0.29; in the experiment on Rattus norvegicus [3], 0.24; in the experiment with Rattus norvegicus [4], 1; with Rattus norvegicus [5] it was 1.09; with Rattus norvegicus [6], 1.29.
`NS(=O)(=O)c1cc2c(cc1Cl)N(Cc1ccccc1)CC2`: the Ratio came to 0.77 with Rattus norvegicus [1]; 1 in the experiment on Rattus norvegicus [2]; 0.73 in the experiment with Rattus norvegicus [3]; 1.8 in the experiment on Rattus norvegicus [4]; 1.3 in the experiment with Rattus norvegicus [5]; 1.2 in the experiment with Rattus norvegicus [6].
Turning to `CCCCN1CCc2cc(S(N)(=O)=O)c(Cl)cc21`, the Ratio with Rattus norvegicus [1] is 0.7; in the experiment on Rattus norvegicus [2] it was 0.98; with Rattus norvegicus [3] it was 0.78; in the experiment with Rattus norvegicus [4], 0.9; in the experiment on Rattus norvegicus [5] it was 1.15; with Rattus norvegicus [6] it was 1.06.
Regarding `NS(=O)(=O)c1cc(C(=O)NN2CCc3cc(S(N)(=O)=O)c(Cl)cc32)ccc1Cl`, the Ratio amounted to 0.99 in the experiment with Rattus norvegicus [1]; 1.47 in the experiment on Rattus norvegicus [2]; 1.09 in the experiment with Rattus norvegicus [3]; 1.26 in the experiment with Rattus norvegicus [4]; 1.24 in the experiment on Rattus norvegicus [5]; 1.18 with Rattus norvegicus [6].
Turning to `NS(=O)(=O)c1cc2c(cc1Cl)N=CNS2(=O)=O` [CHLOROTHIAZIDE], the Ratio is reported as 1.3 in the experiment with Rattus norvegicus [1]; 1.9 in the experiment on Rattus norvegicus [2]; 1.5 in the experiment on Rattus norvegicus [3]; 1 in the experiment with Rattus norvegicus [4]; 1.1 in the experiment on Rattus norvegicus [5]; 1 in the experiment with Rattus norvegicus [6].
Consider `NS(=O)(=O)c1cc(C(=O)O)c(NCc2ccco2)cc1Cl` [FUROSEMIDE], for which the Ratio with Rattus norvegicus [1] is on record as 2.75; with Rattus norvegicus [2], 9.63; in the experiment with Rattus norvegicus [3], 1.12; in the experiment on Rattus norvegicus [4], 1.08; in the experiment on Rattus norvegicus [5], 0.96; in the experiment with Rattus norvegicus [6] it was 1.31.
